Bioassay records as filed in PubChem.
In the library only some 5.9% were active in any assay of this set; here they are far more common.
T cruzi growth-1 = T. cruzi proliferation inhibition; 5.9% of 77,000 active; T. cruzi beta-gal in NIH3T3, GalScreen luminescence, 90 h; AID 624255; inhibition, % at 8.34 µM;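 active means mean inhibition above about 93%, with at least 55% of replicates each passing it, limit read from the data, passing the limit was not always enough; inconclusive means only one of those two conditions holds; inactive means neither condition holds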
Pf Dd2 growth = P. falciparum Dd2 growth inhibition | SYBR Green, 72 h; hits give low values | AID 1159554 | activity change, % at 10 µM | 2.3% of 94,000 active; in the data active means activity change below about -80%; inconclusive means no clear call, values can overlap the other calls
IDH1 mut inh = inhibitors of human IDH1 R132H. O75874. IDH1 R132H reductase, diaphorase/resazurin fluorescence, 60 min. inhibition, % at 10 µM. 0.18% of 70,000 active. AID 624101; in the data active means inhibition above about 34%; inconclusive means no clear call, values can overlap the other calls; inactive means below about 11%;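 further: 0% = DMSO and 100% = no enzyme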
GASC1 inh = blocks human GASC-1 (KDM4C) demethylase activity | Q9H3R0 | GST-KDM4C 2-372, H3K9me3 peptide, LANCE TR-FRET | inhibition, % at 12.5 µM | 0.15% of 96,000 active;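 active means mean replicate inhibition above about 25%, with at least 55% of replicates also reaching it, limit read from the data, passing the limit was not always enough; inconclusive means only one of those two conditions met; inactive means neither condition met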
Target sequence (Q9H3R0 2-372 limits assumed): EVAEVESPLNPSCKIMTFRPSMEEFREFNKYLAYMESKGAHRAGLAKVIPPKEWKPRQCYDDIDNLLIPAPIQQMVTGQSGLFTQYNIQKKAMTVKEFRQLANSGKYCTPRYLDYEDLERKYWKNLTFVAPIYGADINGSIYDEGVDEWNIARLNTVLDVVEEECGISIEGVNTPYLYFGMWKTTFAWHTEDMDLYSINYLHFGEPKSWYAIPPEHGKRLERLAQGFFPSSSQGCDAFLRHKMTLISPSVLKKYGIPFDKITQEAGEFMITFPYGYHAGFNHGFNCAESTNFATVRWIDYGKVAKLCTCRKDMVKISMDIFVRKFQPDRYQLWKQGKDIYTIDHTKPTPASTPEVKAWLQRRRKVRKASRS
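System – N-terminal GST-fused human GASC-1 (KDM4C) fragment, residues 2-372 · Input – enzyme final amount 10 nM · Technique – LANCE TR-FRET, Eu antibody, ULight-streptavidin, EDTA, ex 340 nm, em 618/671 nm · Medium – HEPES buffer, pH 7.5, plus ascorbate · Incubation – enzyme reaction 30 min, then detection 60 min, both room temperature · Reagent – H3K9me3 peptide with Fe(II)/2OG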
T cruzi growth-2 = Trypanosoma cruzi proliferation inhibition. T. cruzi beta-gal in NIH3T3, GalScreen luminescence, 90 h. inhibition, % at 8.35 µM. AID 651739. shares compounds with T cruzi growth-1. 72% of 5,600 active;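 active means mean replicate inhibition above about 95% and at least 55% of replicates individually reaching it, limit read from the data; inconclusive means only one of the two criteria is met; inactive means neither criterion is met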
T cruzi growth-3 = inhibitors of T. cruzi proliferation; 21% of 5,600 active; T. cruzi beta-gal in NIH3T3, GalScreen luminescence, 90 h; shares compounds with T cruzi growth-1; inhibition, % at 2.09 µM; AID 651740;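 active means mean inhibition above about 95%, with at least 55% of replicates also reaching it, limit read from the data; inconclusive means meets just one of the two conditions; inactive means meets neither condition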;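 further: plate controls were neutral control median for no effect and positive control median for full effect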
3T3 cytotox = kills mouse NIH/3T3 fibroblasts | shares compounds with T cruzi growth-1 | NIH/3T3 viability, CellTiter-Glo ATP luminescence, 90 h | cytotoxicity (signal decrease), % at 8.35 µM | 14% of 5,600 active | AID 651742;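 active means mean signal decrease across replicates above about 35% based on untreated-well scatter, with enough replicates individually passing, limit read from the data; inconclusive means no rule stated though some were filed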;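 further: 0% = median of neutral control wells and 100% = median of positive control wells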
NIH3T3 tox 2 = cytotoxicity in mouse NIH/3T3 fibroblasts; inhibition, % at 24.9 µM; shares compounds with T cruzi growth-1; NIH/3T3 viability, CellTiter-Glo ATP luminescence, 90 h; 56% of 5,600 active;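 active means mean loss of cell viability signal at or above a set limit, and enough replicates individually reaching it; inconclusive means meets only the mean limit or only the replicate share; inactive means meets neither condition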;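 further: 0% = median of neutral control wells and 100% = median of positive control wells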
* = called active by the depositor; ? = inconclusive; · = no result shown.

SMILES	T cruzi growth-1	Pf Dd2 growth	IDH1 mut inh	GASC1 inh	T cruzi growth-2	T cruzi growth-3	3T3 cytotox	NIH3T3 tox 2
C[C@@H]1CCCCO[C@@H](CN(C)Cc2ccc(Cl)c(Cl)c2)[C@H](C)CN([C@@H](C)CO)C(=O)c2cc(NC(=O)Nc3cccc4ccccc34)ccc2O1	126*	-48	·	-1	110*	112*	16	1
Cc1cc(C)cc(C(=O)N(C)C(Cc2ccc(-c3ccccc3)cc2)C(=O)NC(Cc2c[nH]c3ccccc23)C(=O)O)c1 (stereo not given)	·	·	0	·	·	·	·	·
C[C@H](CO)N1C[C@H](C)[C@H](CN(C)S(=O)(=O)c2ccccc2F)Oc2cc(C#Cc3cccc(F)c3)ccc2S1(=O)=O	109*	-16	0	13	103*	43	17	11
C[C@H](CO)N1C[C@H](C)[C@H](CN(C)C(=O)C2CCCCC2)Oc2ncc(/C=C/c3ccccc3)cc2C1=O	85	?	-1	0	·	·	·	·
C[C@H]1CN([C@@H](C)CO)S(=O)(=O)c2ccc(C#Cc3ccccn3)cc2O[C@@H]1CN(C)C	·	13	0	-1	·	·	·	·
COCC(=O)N1CCCCN2[C@H](C1)[C@H](c1ccc(-c3ccc(OC)cc3)cc1)[C@@H]2CO	79	12	·	1	·	·	·	·
CCCN(C)C[C@H]1Oc2cc(C#Cc3cccc(F)c3)ccc2S(=O)(=O)N([C@H](C)CO)C[C@H]1C	20	·	0	7	·	·	·	·
C[C@H]1CN([C@@H](C)CO)S(=O)(=O)c2ccc(Br)cc2O[C@H]1CN(C)S(=O)(=O)c1ccc(F)cc1	106*	-9	-6	-4	106*	9	16	?
C[C@H]1CN([C@@H](C)CO)C(=O)c2cccc(NC(=O)c3nc4ccccc4s3)c2O[C@H]1CN(C)Cc1ccc(-c2ccccc2)cc1	102*	-18	3	2	102*	83	25	22
COc1ccc(NC(=O)Nc2ccc3c(c2)C(=O)N([C@@H](C)CO)C[C@H](C)[C@@H](CN(C)S(=O)(=O)c2ccc(OC)cc2)OCCCC[C@@H](C)O3)cc1	42	-57	·	-1	·	·	·	·
C[C@@H]1CN([C@@H](C)CO)C(=O)c2cc(NC(=O)Nc3cccc4ccccc34)ccc2O[C@@H](C)CCCCO[C@H]1CN(C)Cc1ccc(Cl)c(Cl)c1	122*	-35	0	0	107*	106*	24	8
Cc1ccc(S(=O)(=O)Nc2ccc3c(c2)C(=O)N([C@@H](C)CO)C[C@H](C)[C@H](CN(C)S(=O)(=O)c2ccc(C)cc2)OCCCC[C@H](C)O3)cc1	104*	-68	·	6	105*	84	-12	-8
COc1ccc(CN(C)C[C@H]2OCCCC[C@@H](C)Oc3ccc(NC(=O)Nc4ccc(C(F)(F)F)cc4)cc3C(=O)N([C@H](C)CO)C[C@H]2C)cc1	101	-67	·	·	·	·	·	·
CCc1ccc(NC(=O)CN(C)S(=O)(=O)c2ccc3ccccc3c2)cc1	·	·	0	·	·	·	·	·
C[C@@H]1CN([C@@H](C)CO)S(=O)(=O)c2ccc(C#Cc3ccccc3)cc2O[C@H]1CN(C)C(=O)CN(C)C	102*	-67	0	0	100*	60	7	103*
CCC(=O)N1CCCCN2[C@H](CO)[C@@H](c3ccc(C#Cc4ccccc4)cc3)[C@@H]2C1	86	15	·	-1	·	·	·	·
C[C@H]1CN([C@@H](C)CO)C(=O)c2cc(/C=C/c3ccccc3)cnc2O[C@@H]1CN(C)Cc1ccncc1	85	-32	-3	4	·	·	·	·
COc1ccc(S(=O)(=O)N(C)C[C@H]2OCCCC[C@@H](C)Oc3ccc(NC(=O)NC4CCCCC4)cc3C(=O)N([C@@H](C)CO)C[C@H]2C)cc1	93	-61	·	-2	·	·	·	·
CC1(C)OC[C@@H]([C@H](O)P(=O)(c2ccccc2)c2ccccc2)O1	·	·	-1	·	·	·	·	·
C[C@H]1CN([C@@H](C)CO)C(=O)c2cc(C#Cc3ccccc3F)cnc2O[C@@H]1CN(C)S(=O)(=O)c1ccccc1F	115*	-44	0	-4	111*	76	26	43*
Cc1c(NC(=O)CCN2C(=O)c3ccccc3C2=O)cccc1C(=O)O	·	·	0	·	·	·	·	·
C[C@H]1CN([C@@H](C)CO)C(=O)c2cc(C#CCc3ccccc3)cnc2O[C@H]1CN(C)Cc1cccc(F)c1	18	-43	0	1	·	·	·	·
CC(C)CC#Cc1ccc2c(c1)O[C@H](CN(C)S(=O)(=O)c1cccc(F)c1)[C@H](C)CN([C@H](C)CO)S2(=O)=O	112*	-77	0	-1	100*	116*	19	98*
COc1ccc(C#Cc2ccc3c(c2)[C@@H]2[C@@H](CCN2C(=O)C2CCCC2)[C@@H](CO)N3)cc1	·	?	·	-3	·	·	·	·
O=C(C[C@@H]1CC[C@H]2[C@@H](COC[C@@H](O)CN2S(=O)(=O)c2cccc(Cl)c2)O1)Nc1ccc(-c2ccccc2)cc1	110*	-3	·	0	101*	53	8	103*
SMILES	T cruzi growth-1	Pf Dd2 growth	IDH1 mut inh	GASC1 inh	T cruzi growth-2	T cruzi growth-3	3T3 cytotox	NIH3T3 tox 2
C[C@H]1CN([C@@H](C)CO)S(=O)(=O)c2ccc(C3=CCCC3)cc2O[C@H]1CN(C)Cc1cncnc1	7	-46	1	0	·	·	·	·
COc1ccccc1NC(=O)N1CCCCN2[C@H](CO)[C@@H](c3ccc(C#CC4CCCC4)cc3)[C@@H]2C1	102*	-15	·	-1	98*	68	26	105*
C[C@@H]1CN([C@H](C)CO)S(=O)(=O)c2ccc(-c3ccccc3)cc2O[C@@H]1CN(C)S(=O)(=O)c1ccccc1F	122*	-27	0	1	100*	95	21	36*
CCc1cnc(N2[C@@H](C#N)[C@@H](c3ccc(C#CCC4CCCC4)cc3)[C@@H]2CO)s1	97*	-41	·	-1	99*	111*	-6	104*
CC(C)(C)c1ccc(NC(=O)CCSc2nnnn2-c2ccccc2)cc1	·	·	6	·	·	·	·	·
N#CCCSc1nnc(-c2cccnc2)n1Cc1ccccc1	·	·	0	·	·	·	·	·
Cc1ccc(S(=O)(=O)N(C)C[C@H]2Oc3ncc(C#CCC(C)C)cc3C(=O)N([C@H](C)CO)C[C@@H]2C)cc1	110*	-30	-4	-3	?	52	4	33*
CC(C)NC(=O)N1CCCCN2[C@@H](CO)[C@@H](c3ccc(C#CC4CC4)cc3)[C@@H]2C1	107*	10	·	2	111*	65	10	49*
CC(C)CC#Cc1ccc2c(c1)O[C@@H](CN(C)Cc1cncnc1)[C@H](C)CN([C@@H](C)CO)S2(=O)=O	82	-36	0	2	·	·	·	·
Cc1noc(C)c1NC(=O)Nc1ccc2c(c1)C(=O)N(C)[C@@H]1CC[C@@H](CC(=O)N[C@H]3CCN(Cc4ccccc4)C3)O[C@H]1CO2	102*	8	·	2	17	-25	-1	-1
C[C@@H]1CN([C@@H](C)CO)C(=O)c2cc(NC(=O)Nc3ccc(C(F)(F)F)cc3)ccc2O[C@@H](C)CCCCO[C@H]1CN(C)Cc1ccc2c(c1)OCO2	?	-70	·	1	100*	112*	21	105*
C[C@H]1CN([C@@H](C)CO)C(=O)c2cccc(NC(=O)CCCCCC(=O)Nc3ccccc3N)c2O[C@@H]1CN(C)C(=O)Nc1ccc(F)cc1	·	-49	0	-1	·	·	·	·
